Calls of active or inactive are those of the source. The calls are words filed in the database; no cut-off is given here.
Legend:
[1] = test system: Trypanosoma brucei rhodesiense; assay: Antitrypanosomal activity against Trypanosoma brucei rhodesiense infected in vervet monkey assessed as body weight change at 3 mg/kg, po administered on day 7 post infection for 5 days; type: functional
In short: (§1)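 Body weight change is given as percent of the mean preinfection weight (n=3 per group). It was recorded at day 0 p.t., day 28 p.t. and end point. Oral gavage was once daily: 5 days from day 7 p.i., or 10 days from day 28 p.i.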

[2] = test system: Trypanosoma brucei rhodesiense; assay: Antitrypanosomal activity against Trypanosoma brucei rhodesiense infected in vervet monkey assessed as body weight change at 10 mg/kg, po administered on day 14 post infection for 5 days; type: functional
[3] = test system: Trypanosoma brucei rhodesiense; assay: Antimicrobial activity against Trypanosoma brucei rhodesiense infected in vervet monkeys assessed as cure from infection at 1 mg/kg, po administered on day 7 post infection for 5 days; type: functional, organism-based; set-up: dose 1 mg/kg
In short: (§2)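 Vervet monkeys (n=3 per group), infected with T. b. rhodesiense KETRI 2537. Dosed by oral gavage with a suspension once daily for 5 consecutive days from day 7 p.i. Cure meant no trypanosomes over 180 days p.t. in blood (wet film, HCT) or CSF (hemocytometer, centrifugation), with mouse subinoculation of negative samples.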

[4] = test system: Trypanosoma brucei rhodesiense; assay: Antimicrobial activity against Trypanosoma brucei rhodesiense infected in vervet monkeys assessed as cure from infection at 3 mg/kg, po administered on day 7 post infection for 5 days; type: functional, organism-based; set-up: dose 3 mg/kg; in short: as §2
[5] = test system: Trypanosoma brucei rhodesiense; assay: Antimicrobial activity against Trypanosoma brucei rhodesiense infected in vervet monkeys assessed as cure from infection at 10 mg/kg, po administered on day 7 post infection for 5 days; type: functional, organism-based; set-up: dose 10 mg/kg; in short: as §2
[6] = test system: Trypanosoma brucei rhodesiense; assay: Antitrypanosomal activity against Trypanosoma brucei rhodesiense infected in vervet monkey 463 assessed as time to detect parasitemia in wet films of blood at 1 mg/kg, po administered on day 7 post infection for 5 days by hematocrit centrifugation technique; type: functional
In short: (§3)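 Parasitemia was monitored from 3 days p.i. in ear-prick or inguinal venous blood. Methods were wet-film microscopy (detection limit 10^5 trypanosomes/ml) and hematocrit centrifugation technique (detection limit 10^3 trypanosomes/ml). Drug was given once daily by oral gavage: 5 days from day 7 p.i., or 10 days from day 28 p.i.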

[7] = test system: Trypanosoma brucei rhodesiense; assay: Antitrypanosomal activity against Trypanosoma brucei rhodesiense infected in vervet monkey 484 assessed as time to detect parasitemia in wet films of blood at 1 mg/kg, po administered on day 7 post infection for 5 days by hematocrit centrifugation technique; type: functional; in short: as §3
[8] = test system: Trypanosoma brucei rhodesiense; assay: Antitrypanosomal activity against Trypanosoma brucei rhodesiense infected in vervet monkey 485 assessed as time to detect parasitemia in wet films of blood at 1 mg/kg, po administered on day 7 post infection for 5 days by hematocrit centrifugation technique; type: functional; in short: as §3
[9] = test system: Trypanosoma brucei rhodesiense; assay: Antitrypanosomal activity against Trypanosoma brucei rhodesiense infected in vervet monkey 485 assessed as time to detect CSF parasitosis at 1 mg/kg, po administered on day 7 post infection for 5 days measured after 14 to 21 days by microscopy; type: functional
In short: (§4)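 Trypanosomes and white cells in free-flowing CSF were counted by hemocytometer. Negative CSF was centrifuged and re-examined. Samples still negative were inoculated at 0.2 ml intraperitoneally into two mice each. Drug was given once daily by oral gavage: 5 days from day 7 p.i., or 10 days from day 28 p.i.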

[10] = test system: Trypanosoma brucei rhodesiense; assay: Antitrypanosomal activity against Trypanosoma brucei rhodesiense infected in vervet monkey 482 assessed as time to detect parasitemia in wet films of blood at 3 mg/kg, po administered on day 7 post infection for 5 days by hematocrit centrifugation technique; type: functional; in short: as §3
[11] = test system: Trypanosoma brucei rhodesiense; assay: Antitrypanosomal activity against Trypanosoma brucei rhodesiense infected in vervet monkey 482 assessed as time to detect CSF parasitosis at 3 mg/kg, po administered on day 7 post infection for 5 days measured after 14 to 21 days by microscopy; type: functional; in short: as §4
[12] = test system: Trypanosoma brucei rhodesiense; assay: Antitrypanosomal activity against Trypanosoma brucei rhodesiense infected in vervet monkey 483 assessed as time to detect parasitemia at 3 mg/kg, po administered on day 7 post infection for 5 days; type: functional; in short: as §3
[13] = test system: Trypanosoma brucei rhodesiense; assay: Antitrypanosomal activity against Trypanosoma brucei rhodesiense infected in vervet monkey 483 assessed as time to detect parasitemia in wet films of blood at 3 mg/kg, po administered on day 7 post infection for 5 days by hematocrit centrifugation technique; type: functional; in short: as §3
[14] = test system: Trypanosoma brucei rhodesiense; assay: Antitrypanosomal activity against Trypanosoma brucei rhodesiense infected in vervet monkey 454 assessed as cure from infection at 10 mg/kg, po administered on day 7 post infection for 5 days; type: functional, organism-based; set-up: dose 10 mg/kg; in short: as §2
[15] = test system: Trypanosoma brucei rhodesiense; assay: Antitrypanosomal activity against Trypanosoma brucei rhodesiense infected in vervet monkey 471 assessed as time to detect CSF parasitosis at 10 mg/kg, po administered on day 14 post infection for 5 days measured after 14 to 21 days by microscopy; type: functional, organism-based; set-up: dose 10 mg/kg
[16] = test system: Trypanosoma brucei rhodesiense; assay: Antitrypanosomal activity against Trypanosoma brucei rhodesiense infected in vervet monkey 490 assessed as time to detect CSF parasitosis at 10 mg/kg, po administered on day 28 post infection for 10 days measured after 14 to 21 days by microscopy; type: functional; in short: as §4
[17] = test system: Trypanosoma brucei rhodesiense; assay: Antitrypanosomal activity against Trypanosoma brucei rhodesiense infected in vervet monkey 501 assessed as time to detect parasitemia at 10 mg/kg, po administered on day 28 post infection for 10 days; type: functional; in short: as §3
[18] = test system: Trypanosoma brucei rhodesiense; assay: Antitrypanosomal activity against Trypanosoma brucei rhodesiense infected in vervet monkey 501 assessed as time to detect CSF parasitosis at 10 mg/kg, po administered on day 28 post infection for 10 days measured after 7 to 14 days; type: functional, organism-based; set-up: dose 10 mg/kg; in short: as §4
[19] = test system: Trypanosoma brucei rhodesiense; assay: Antitrypanosomal activity against Trypanosoma brucei rhodesiense infected in vervet monkey 520 assessed as time to detect CSF parasitosis at 10 mg/kg, po administered on day 28 post infection for 10 days measured after 14 to 21 days by microscopy; type: functional; in short: as §4
[20] = test system: Trypanosoma brucei rhodesiense; assay: Antitrypanosomal activity against Trypanosoma brucei rhodesiense infected in vervet monkey assessed as body weight change at 3 mg/kg, po administered on day 7 post infection for 5 days measured on day 28 post treatment; type: functional; in short: as §1
[21] = test system: Trypanosoma brucei rhodesiense; assay: Antitrypanosomal activity against Trypanosoma brucei rhodesiense infected in vervet monkey assessed as body weight change at 10 mg/kg, po administered on day 7 post infection for 5 days measured on day 28 post treatment; type: functional; in short: as §1
[22] = test system: Trypanosoma brucei rhodesiense; assay: Antitrypanosomal activity against Trypanosoma brucei rhodesiense infected in vervet monkey assessed as change in packed cell volume at 10 mg/kg, po administered on day 28 post infection for 10 days; type: functional
In short: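 Three vervet monkeys were infected intravenously with T. b. rhodesiense KETRI 2537 and treated in late-stage disease. From day 28 p.i., a drug suspension was given by oral gavage once daily for 10 consecutive days. PCV was reported as % change from the mean preinfection value at day 0 p.t., day 28 p.t. and endpoint. Monitoring continued up to 180 days p.t.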

[23] = test system: Trypanosoma brucei rhodesiense; assay: Antimicrobial activity against Trypanosoma brucei rhodesiense infected in vervet monkeys assessed as cure from infection at 10 mg/kg, po administered for 10 days
[24] = test system: Trypanosoma brucei rhodesiense; assay: Antitrypanosomal activity against Trypanosoma brucei rhodesiense infected in vervet monkey 478 assessed as cure from infection at 10 mg/kg, po administered on day 14 post infection for 5 days
[25] = test system: Trypanosoma brucei rhodesiense; assay: Antitrypanosomal activity against Trypanosoma brucei rhodesiense infected in vervet monkey 471 assessed as time to detect parasitemia in wet films of blood at 10 mg/kg, po administered on day 14 post infection for 5 days by hematocrit centrifugation technique

For `CONC(=N)c1ccc(-c2ccc(-c3ccc(C(=N)NOC)cc3)o2)cc1` [PAFURAMIDINE], the Activity [1] was -5%, the Activity [2] was -4.2% and the Activity [3] was “inactive”. For the same molecule, the Activity [4] was “Active”, the Activity [5] was “Active” and the Time [6] was 9 days. The Time [7] was 4 days, the Time [8] was 3 days and the Time [9] was 21 days. For the same molecule, the Time [10] was 79 days, the Time [11] was 21 days and the Time [12] was 69 days. The Time [13] was 66 days, the Time [14] was “Active” and the Time [15] was “inactive”. The Time [16] was 42 days, the Time [17] was 56 days and the Time [18] was “inactive”. It also gave a Time [19] of 119 days, an Activity [20] of -6.6% and an Activity [21] of 0%. The Activity [22] was -41.3%, the Activity [23] was “inactive” and the Time [24] was “Active”. The Time [25] was 87 days.
